# Experimental data gathered from unrelated publications.
# Protocols differ between the studies behind these lines.
# Observed: metabolic stability
# Medium: liver microsomes
SMILES,host,concentration,time,pH,compound remaining [%]
Cc1ccc2c(c1)nc(CCc1cccc3cccnc13)n2-c1ccccc1,rat,1.5 µM,45 min,,0.05
CS(=O)(=O)c1ccc(-c2cnc(N)c(-c3ccc(C(F)(F)F)nc3)c2)cc1,male rat,1 µM,30 min,,97
CC[C@H](C)C(=O)O[C@H]1C[C@@H](C)C=C2C=C[C@H](C)[C@H](CC[C@@H]3C[C@@H](O)CC(=O)O3)[C@H]21,mouse,1 µM,5 min,pH 7.4,0.85
Cc1ccc2c(c1)nc(/C=C/c1cccc3cccnc13)n2-c1ccccc1,rat,1.5 µM,5 min,,75.4
CCCn1nc(C(=O)N2CCCCC2)c2c1CCC(N(C)Cc1ccc(F)cc1)C2 (centres unmarked),mouse,10 µM,1 h,,0
Cc1ncsc1-c1ccc(CNC(=O)[C@@H]2C[C@@H](O)CN2C(=O)[C@@H](NC(=O)CCCCCCCCCCNC(=O)O[C@H]2C[C@@H](C)C=C3C=C[C@H](C)[C@H](CC[C@@H]4C[C@@H](O)CC(=O)O4)[C@H]32)C(C)(C)C)cc1,mouse,1 µM,15 min,pH 7.4,8.23
N#Cc1ccc(C[C@H](NC(=O)Nc2ccc(F)cc2)C(=O)NCC2(c3ccc(OC(F)(F)F)cc3)CC2)cc1,rat,10 µM,30 min,pH 7.4,> 80
CCCn1nc(C(=O)N2CCCCC2)c2c1CCC(N1CCc3ccccc3C1)C2 (centres unmarked),mouse,10 µM,1 h,,< 25
[O-][S+](CCN1CCCN(CC(O)Cc2ccccc2)CC1)C(c1ccc(F)cc1)c1ccc(F)cc1 (centres unmarked),rat,10 µM,1 h,pH 7.4,0
O=S(=O)(c1cccc2cccnc12)N1CC(c2nc(-c3ccc(F)cc3)no2)C1,mouse,,10 min,,74
CCCn1nc(C(=O)N2CCCCC2)c2c1CCC(NCCN1CCCCC1)C2 (centres unmarked),mouse,10 µM,1 h,,54
